The source of these data is ChEMBL document CHEMBL1799979, “Antifolate and antiproliferative activity of 6,8,10-triazaspiro[4.5]deca-6,8-dienes and 1,3,5-triazaspiro[5.5]undeca-1,3-dienes” (Bioorg Med Chem, 2010).

Assay [1] concerns A549. The assay is described as follows: Antiproliferative activity against human A549 cells after 72 hrs by fluorometric microculture cytotoxicity assay. To be noted: A549, 72 h.
A further assay addresses T1, Dihydrofolate reductase (Bos taurus, UniProt P00376).
T1 sequence (P00376 whole entry): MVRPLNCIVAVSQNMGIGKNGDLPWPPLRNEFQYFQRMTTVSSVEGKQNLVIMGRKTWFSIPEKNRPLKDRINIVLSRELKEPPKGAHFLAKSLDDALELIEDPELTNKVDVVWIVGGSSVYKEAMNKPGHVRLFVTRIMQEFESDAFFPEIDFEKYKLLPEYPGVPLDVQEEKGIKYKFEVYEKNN
Description: Inhibition of bovine liver DHFR using dihydrofolic acid substrate by UV-visible spectrophotometry.

Assay [2] concerns A549. Description: Growth inhibition of human A549 cells assessed as cell growth at 270 nM after 72 hrs by fluorometric microculture cytotoxicity assay in presence of 100 uM hypoxanthine relative to untreated control. The arrangement: scale not given: the % may be the effect or the level left. Format: functional. In outline: (§1)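 A549 cells were seeded and incubated 24 h, then medium was swapped for medium holding a fixed compound concentration alone, or with 20 µM thymidine, 100 µM hypoxanthine, or both. Twelve wells were used per solution, with solvent-matched controls. After 72 h, cells were PBS-washed, given FDA 2 µg/mL for 45 min at 37 °C, and fluorescence read at ex 485/em 535 nm. Growth is relative to control, as mean (SEM), n = 3.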

Assay [3] deals with A549. The assay is described as follows: Growth inhibition of human A549 cells assessed as cell growth at 270 nM after 72 hrs by fluorometric microculture cytotoxicity assay in presence of 20 uM thymidine relative to untreated control. Set-up: scale not given: the % may be the effect or the level left. Format: functional. Summed up:
as §1

Assay [4] relates to A549. Description: Growth inhibition of human A549 cells assessed as cell growth at 270 nM after 72 hrs by fluorometric microculture cytotoxicity assay in presence of 100 uM hypoxanthine and 20 uM thymidine relative to untreated control. Format: functional. Set-up: scale not given: the % may be the effect or the level left. Summed up: as §1
The subject of assay [5] is A549. Description: Growth inhibition of human A549 cells assessed as cell growth at 270 nM after 72 hrs by fluorometric microculture cytotoxicity assay relative to untreated control. Format: functional. To be noted: A549, 72 h, read-out: Activity. Summed up: as §1
Assay [6] deals with A549. Description: Growth inhibition of human A549 cells assessed as cell growth at 370 nM after 72 hrs by fluorometric microculture cytotoxicity assay in presence of 100 uM hypoxanthine relative to untreated control. Format: functional. The arrangement: scale not given: the % may be the effect or the level left. In outline: as §1
For assay [7], the system named is A549. Description: Growth inhibition of human A549 cells assessed as cell growth at 370 nM after 72 hrs by fluorometric microculture cytotoxicity assay in presence of 20 uM thymidine relative to untreated control. Format: functional. Set-up: scale not given: the % may be the effect or the level left. In outline: as §1
Assay [8] concerns A549. Description: Growth inhibition of human A549 cells assessed as cell growth at 370 nM after 72 hrs by fluorometric microculture cytotoxicity assay in presence of 100 uM hypoxanthine and 20 uM thymidine relative to untreated control. The assay is classed as functional. The arrangement: scale not given: the % may be the effect or the level left. Summed up: as §1
Assay [9] concerns A549. Description: Growth inhibition of human A549 cells assessed as cell growth at 370 nM after 72 hrs by fluorometric microculture cytotoxicity assay relative to untreated control. The assay is classed as functional. To be noted: A549, 72 h, read-out: Activity. In outline:
as §1

The test system of assay [10] is A549. Description: Growth inhibition of human A549 cells assessed as cell growth at 6.4 uM after 72 hrs by fluorometric microculture cytotoxicity assay in presence of 100 uM hypoxanthine relative to untreated control. The assay is classed as functional. The arrangement: scale not given: the % may be the effect or the level left. In outline:
as §1

Assay [11] concerns A549. Description: Growth inhibition of human A549 cells assessed as cell growth at 6.4 uM after 72 hrs by fluorometric microculture cytotoxicity assay in presence of 20 uM thymidine relative to untreated control. Set-up: scale not given: the % may be the effect or the level left. The assay is classed as functional. In outline: as §1
Assay [12] deals with A549. The assay is described as follows: Growth inhibition of human A549 cells assessed as cell growth at 6.4 uM after 72 hrs by fluorometric microculture cytotoxicity assay in presence of 100 uM hypoxanthine and 20 uM thymidine relative to untreated control. Format: functional. Set-up: scale not given: the % may be the effect or the level left. Summed up:
as §1

The test system of assay [13] is A549. Description: Growth inhibition of human A549 cells assessed as cell growth at 6.4 uM after 72 hrs by fluorometric microculture cytotoxicity assay relative to untreated control. The assay is classed as functional. To be noted: A549, 72 h, read-out: Activity. In outline: as §1

Structures are written as SMILES.

A word on the IC50: it is the concentration at which inhibition is half-maximal.

For the compound `NC1=NC2(CCCC2)N(OCCCOc2ccccc2)C(N)=N1`, the IC50 with A549 [1] stood at 40.2 nM.

With `NC1=NC2(CCCC2)N(OCCCOc2ccc(F)cc2)C(N)=N1`, the IC50 against Dihydrofolate reductase amounted to 10.1 nM; in the assay with A549 [1], 58.8 nM.

Regarding `Cl.NC1=NC2(CCCC2)N(OCCCOc2ccc(Cl)cc2)C(N)=N1`, the IC50 was 7.2 nM on Dihydrofolate reductase and 27.1 nM in the assay with A549 [1]. In addition, the values for the Activity in the assay on A549 [2], in the assay with A549 [3] and in the assay on A549 [4] were 14.3%, 68% and 90%, respectively. Also, the growth at 0.27 µM in the assay on A549 [5] was found to be 15.2%.

`NC1=NC2(CCCC2)N(OCCCOc2ccc([N+](=O)[O-])cc2)C(N)=N1`: the figures for the IC50 against Dihydrofolate reductase and in the assay with A549 [1] were 8.4 nM and 65.8 nM, respectively.

As for `Cc1ccc(OCCCON2C(N)=NC(N)=NC23CCCC3)cc1`, the IC50 came out at 9.5 nM on Dihydrofolate reductase and 48.1 nM in the assay on A549 [1].

Regarding `CC(C)(C)c1ccc(OCCCON2C(N)=NC(N)=NC23CCCC3)cc1`, the figures for the IC50 on Dihydrofolate reductase and in the assay with A549 [1] were 17 nM and 160 nM, respectively.

For the compound `COc1ccc(OCCCON2C(N)=NC(N)=NC23CCCC3)cc1`, the IC50 against Dihydrofolate reductase is 11.2 nM; in the assay on A549 [1], 59.1 nM.

Regarding `N#Cc1ccc(OCCCON2C(N)=NC(N)=NC23CCCC3)cc1`, the IC50 against Dihydrofolate reductase came out at 7.6 nM; with A549 [1] it was 60.7 nM.

For `CC(=O)c1ccc(OCCCON2C(N)=NC(N)=NC23CCCC3)cc1`, the IC50 is 9.2 nM against Dihydrofolate reductase and 59.8 nM in the assay on A549 [1].

`NC1=NC2(CCCCC2)N(OCCCOc2ccccc2)C(N)=N1`: it took 69.7 nM to reach half-maximal inhibition in the assay on A549 [1] (IC50).

With `NC1=NC2(CCCCC2)N(OCCCOc2ccc(F)cc2)C(N)=N1`, the IC50 is 15.4 nM on Dihydrofolate reductase and 59.2 nM with A549 [1].

`NC1=NC2(CCCCC2)N(OCCCOc2ccc(Cl)cc2)C(N)=N1`: the IC50 turned out to be 13.8 nM against Dihydrofolate reductase and 49.6 nM with A549 [1].

`NC1=NC2(CCCCC2)N(OCCCOc2ccc([N+](=O)[O-])cc2)C(N)=N1`: the IC50 is 14.7 nM against Dihydrofolate reductase and 329 nM with A549 [1].

Consider `Cc1ccc(OCCCON2C(N)=NC(N)=NC23CCCCC3)cc1`, for which the results for the IC50 at Dihydrofolate reductase and with A549 [1] were 17.5 nM and 83.3 nM, respectively.

In the case of `CC(C)(C)c1ccc(OCCCON2C(N)=NC(N)=NC23CCCCC3)cc1`, the IC50 turned out to be 21.5 nM at Dihydrofolate reductase and 496 nM with A549 [1].

As to `COc1ccc(OCCCON2C(N)=NC(N)=NC23CCCCC3)cc1`, the IC50 against Dihydrofolate reductase came to 6.1 nM; in the assay with A549 [1], 51.6 nM.

Turning to `N#Cc1ccc(OCCCON2C(N)=NC(N)=NC23CCCCC3)cc1`, the IC50 at Dihydrofolate reductase is 9.7 nM; in the assay on A549 [1], 116 nM.

Turning to `CC(=O)c1ccc(OCCCON2C(N)=NC(N)=NC23CCCCC3)cc1`, the IC50 is 13.3 nM on Dihydrofolate reductase and 145 nM with A549 [1].

As to `NC1=NC2(CCCCC2)N(OCCCOc2ccc(S(N)(=O)=O)cc2)C(N)=N1`, the IC50 amounted to 5.6 nM against Dihydrofolate reductase and 166 nM with A549 [1].

As for `CN(Cc1cnc2nc(N)nc(N)c2n1)c1ccc(C(=O)N[C@@H](CCC(=O)O)C(=O)O)cc1` [METHOTREXATE], the results for the Activity with A549 [6], with A549 [7] and in the assay with A549 [8] were 16%, 77.3% and 96.6%, respectively. Also, the growth at 0.37 µM in the assay on A549 [9] is 14.3%. This compound also registered an IC50 with A549 [1] of 37.4 nM.

As for `Nc1nc2[nH]cc(CCc3ccc(C(=O)N[C@@H](CCC(=O)O)C(=O)O)cc3)c2c(=O)[nH]1` [PEMETREXED], the Activity in the assay with A549 [10] is listed as 12.6%; in the assay with A549 [11], 84.5%; in the assay on A549 [12] it was 99.3%. Moreover, the growth at 6.4 µM with A549 [13] amounted to 11.7%.
